Calls of active or inactive are those of the source. The calls are words filed in the database; no cut-off is given here.
Columns and labels:
[1] = system: Mus musculus; test: Percentage reduction of triglyceride (TG) in db/db mice at 3 mg/kg; assay type: functional
Outline: (§1)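 db/db mice were dosed orally at 3 mg/kg for 6 days. Plasma glucose and triglyceride were then measured, and each value is the percentage reduction.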

[2] = target: T1, Peroxisome proliferator-activated receptor gamma (Homo sapiens) (UniProt P37231); test: Compound was tested for activation of peroxisome proliferator-activated receptor gamma activity at 1 uM concentration by transactivation assay
T1 sequence (whole entry): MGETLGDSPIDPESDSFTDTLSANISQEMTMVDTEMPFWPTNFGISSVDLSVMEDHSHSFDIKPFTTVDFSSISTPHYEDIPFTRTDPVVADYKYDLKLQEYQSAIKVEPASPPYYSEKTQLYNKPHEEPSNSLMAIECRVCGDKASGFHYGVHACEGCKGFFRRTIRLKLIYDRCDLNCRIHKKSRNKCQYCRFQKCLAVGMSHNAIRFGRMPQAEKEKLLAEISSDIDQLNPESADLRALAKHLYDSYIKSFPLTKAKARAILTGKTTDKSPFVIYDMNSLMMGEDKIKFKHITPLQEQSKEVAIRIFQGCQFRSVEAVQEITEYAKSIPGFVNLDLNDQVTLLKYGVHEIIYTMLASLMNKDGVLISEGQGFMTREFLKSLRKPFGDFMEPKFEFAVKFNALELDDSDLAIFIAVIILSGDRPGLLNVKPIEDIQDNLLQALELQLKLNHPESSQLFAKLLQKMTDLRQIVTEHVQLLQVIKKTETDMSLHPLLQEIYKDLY
Outline: (§2)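 Cell-based PPAR transactivation assay, with receptor activity expressed as fold activation. Each compound was tested at a single concentration, which differed between the PPARα and PPARγ arms.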

[3] = system: Mus musculus; test: Percentage reduction of plasma glucose (PG) in db/db mice at 3 mg/kg; No effect; assay type: functional, organism-based; parameters: dose 3 mg/kg; outline: as §1
[4] = target: T2, Peroxisome proliferator-activated receptor alpha (Homo sapiens) (UniProt Q07869); test: Compound was tested for activation of peroxisome proliferator-activated receptor alpha activity at 50 uM concentration by transactivation assay; outline: as §2
T2 sequence (whole entry): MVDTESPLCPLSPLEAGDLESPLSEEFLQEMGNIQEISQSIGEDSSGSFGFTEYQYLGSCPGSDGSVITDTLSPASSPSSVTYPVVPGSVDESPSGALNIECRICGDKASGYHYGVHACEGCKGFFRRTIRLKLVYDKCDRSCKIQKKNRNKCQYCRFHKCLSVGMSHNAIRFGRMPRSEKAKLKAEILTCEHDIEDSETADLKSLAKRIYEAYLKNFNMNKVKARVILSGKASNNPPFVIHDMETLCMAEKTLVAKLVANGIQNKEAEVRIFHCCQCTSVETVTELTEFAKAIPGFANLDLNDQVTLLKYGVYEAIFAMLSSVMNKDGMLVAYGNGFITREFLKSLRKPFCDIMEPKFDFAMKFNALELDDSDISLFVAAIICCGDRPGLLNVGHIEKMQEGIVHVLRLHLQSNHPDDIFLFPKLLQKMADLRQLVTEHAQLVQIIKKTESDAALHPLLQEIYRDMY

[5] = system: Mus musculus; test: Percentage reduction of triglyceride (TG) in db/db mice at 3 mg/kg; No effect; assay type: functional, organism-based; parameters: dose 3 mg/kg; outline: as §1
[6] = system: Mus musculus; test: Percentage reduction of plasma glucose (PG) in db/db mice at 3 mg/kg; assay type: functional; outline: as §1

Compound	Reduction [1] [%]	Activity [2]	Reduction [3]	Activity [4]	Reduction [5]	Reduction [6] [%]
CCOC(Cc1cc(Br)c(OCCN2C(=O)COc3ccsc32)c(Br)c1)C(=O)O (stereo not given)	48	1.6	inactive	5		
CCOC(Cc1ccc(OCCN2C(=O)COc3ccsc32)c(OC)c1)C(=O)O (stereo not given)		1.2	inactive	0.5	inactive	
CCOC(Cc1ccc(OCCN2C(=O)COc3ccsc32)c(Cl)c1)C(=O)O (stereo not given)	27	7		2.5		21
CCOC(Cc1ccc(OCCN2C(=O)COc3ccsc32)c(Br)c1)C(=O)O (stereo not given)	62	1.2	inactive	8		
O=C(O)Cc1ccc(OCCN2C(=O)COc3ccsc32)c(Br)c1	14	8		1.3		21
O=C(O)Cc1ccc(OCCCN2C(=O)COc3ccsc32)cc1		5		0.5	inactive	14
O=C(O)Cc1ccc(OCCN2C(=O)COc3ccsc32)cc1	43	14		5		39
CCOC(Cc1ccc(OCCN2C(=O)COc3ccsc32)c(C)c1)C(=O)O (stereo not given)	19	18		1.5		52
CCOC(Cc1ccc(OCCN2C(=O)COc3ccsc32)cc1)C(=O)O (stereo not given)	56	16		8		47
O=C(O)Cc1cc(Br)c(OCCN2C(=O)COc3ccsc32)c(Br)c1	15	15		2		43
